This is a sample that favours compounds with a hit; in the whole collection about 2.6% have one here.
NadD inh – NadD (S. aureus) enzyme inhibition; inhibition, % at 20 µM; hit rate 0.78% among 360,000; purified NadD enzyme, colorimetric absorbance read-out; in the data active means inhibition above about 26%
core dimer inh – HCV core protein dimerization inhibition; AID 1899; hit rate 0.33% among 300,000; inhibition, % at 5 µM; TR-FRET GST/Flag-core106 dimerization, 1536-well;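 active means inhibition above the mean of all tested compounds plus 3 SD, set per screening campaign, cut at about 45% in these data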
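Assay system: Tagged HCV core106 pair (GST and Flag) | Buffer or medium: KF-containing HEPES buffer, pH 7.45, DTT, CHAPS, BSA | Also added: Eu donor and XL665 acceptor anti-tag antibodies | Dosing: One concentration, 5 µM, in 0.5% DMSO | Timing: 4 h at 22.5 °C | Technique: TR-FRET 671 and 617 nm emission | Repeats: Singlicate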
rCAG binder – molecules binding r(CAG) RNA repeats; AID 651821; inhibition, % at 3 µM; hit rate 1.3% among 370,000; r(CAG) RNA repeat, TO-PRO-1 dye displacement fluorescence;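 active means inhibition above the plate cutoff, the mean of all test compounds on that plate plus 3 SD, cut at about 35% in these data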;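 further: higher means more dye released from RNA so lower well fluorescence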
ABHD5 PLIN5 PPI – blocks binding of human ABHD5 to perilipin-5; Q00G26+Q8WTS1; Split G. princeps luciferase complementation, luminescence, 4 h; inhibition, % at 4 µM; hit rate 0.78% among 360,000;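 active means inhibition above the mean inhibition across every tested compound plus 3 SD, cut at about 22% in these data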
rCAG bind conf – r(CAG) RNA repeat binding, confirmation | AID 652065 | inhibition, % at 3 µM | TO-PRO-1 dye displacement fluorescence | shares compounds with rCAG binder | hit rate 70% among 4,300;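 active means inhibition above a per-plate cutoff, the mean inhibition of sample wells plus 3 SD, cut at about 35% in these data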;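 further: loss of TO-PRO-1 fluorescence as compound displaces dye from 1x1 AA loop RNA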
dCAG dye counter – DNA CAG dye complex inhibition counter-screen; shares compounds with rCAG binder; d(CAG) DNA oligo TO-PRO-1 dye displacement, fluorescence; inhibition, % at 3 µM; hit rate 94% among 4,300; AID 652068;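 active means inhibition above its plate's cutoff, the mean test-well inhibition plus 3 SD, cut at about 4.8% in these data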;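 further: hits displace the dye from DNA and so lower well fluorescence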
DNA CAG DR – disrupts DNA CAG TO-PRO-1 complex in dose response | shares compounds with rCAG binder | AID 686960 | DNA CAG/GTC duplex TO-PRO-1 dye displacement fluorescence | IC50, µM | hit rate 20% among 250; in the data active means IC50 below about 10 µM
A number is an active result; – = inactive; · = no result shown; ! = repeats disagree.

SMILES | NadD inh | core dimer inh | rCAG binder | ABHD5 PLIN5 PPI | rCAG bind conf | dCAG dye counter | others
Cc1c(Br)c(O)c(Br)c2sc(=O)oc12 | – | – | 92 | – | 42 | 21 | DNA CAG DR=–
COc1ccc(C(=O)C2(C(=O)NC3CCCC3)CC(c3ccccc3C(F)(F)F)=NO2)cc1 (configuration not stated) | · | · | – | · | · | ·
CC(C)(C)c1ccc2c(c1)OC(C(=O)N/N=C\c1ccc(-c3cccc(C(=O)O)c3)o1)CO2 (configuration not stated) | – | – | 41 | – | 77 | 43
Cc1ccc(S(=O)(=O)N2[C@@H](c3ccccc3)C(C(=O)O)=CC[C@H]2c2cccc(C)c2)cc1 | – | – | – | – | · | ·
O=C(C1CCCN(S(=O)(=O)c2cccc3ccccc23)C1)N1CCN(Cc2ccccc2)CC1 (configuration not stated) | · | · | – | · | · | ·
O=[N+]([O-])c1cc(-c2nnc(N3CCOCC3)c3ccccc23)ccc1N1CCOCC1 | – | – | 90 | – | – | –
COC(=O)c1cc(C)oc1C | · | · | – | · | · | ·
Clc1ccc2nc(C3CCCCC3)c(Cc3ccsc3)n2c1 | – | · | – | – | · | ·
NNS(=O)(=O)c1ccc2c(c1)Cc1cc(S(=O)(=O)NN)ccc1-2 | – | – | 42 | – | – | –
CCOC(=O)c1c(-c2ccc3ccccc3c2)csc1NC(=O)CCCC(=O)O | – | · | 45 | – | 50 | 14
CC(C)(C)c1ccc(C(=O)N2CCC2(C)C(=O)NS(=O)(=O)c2ccc(C#N)cc2)cc1 (configuration not stated) | – | · | – | – | · | ·
C=CCN(c1ccccc1)S(=O)(=O)c1cccc(C(=O)Nc2nnc(SCC)s2)c1 | – | – | 52 | – | 58 | 17
O=C(O)CN1C(=O)/C(=C\c2cc(Br)ccc2OCc2ccccc2Cl)SC1=S | – | – | 78 | – | 93 | 75
O=C(/C=C/c1ccc(Br)cc1)Nc1ccc(S(=O)(=O)Nc2ncccn2)cc1 | – | – | 38 | – | – | 5.9
O=c1[nH]c(Nc2ccccc2)cc2cc(Br)ccc12 | – | – | 37 | – | – | 15
CCN(CC)C(=O)C1=C(C)N(CCCOC)C(=O)C(CC(=O)NC2CCCC2)C1 (configuration not stated) | – | · | – | – | · | ·
Cc1ccc(S(=O)(=O)N2[C@@H](c3ccc(Cl)cc3)C(C(=O)O)=C[C@H]2C(C)(C)C)cc1 | – | · | 48 | – | 42 | 11
Cc1cc(C)c2nc(N3C(=O)C(O)=C(C(=O)c4ccco4)C3c3ccc(O)cc3)sc2c1 (configuration not stated) | – | · | 84 | – | 81 | 43
O=C(N[C@H](Cc1ccccc1)C(=O)NCc1ccco1)[C@H]1O[C@@H](n2ccc(=O)[nH]c2=O)[C@H](O)[C@@H]1O | · | · | – | · | · | ·
COc1cc(N=Nc2cccc(S(N)(=O)=O)c2)c2ccccc2c1N | – | – | 52 | – | – | 12
O=C(CN1C(=O)S/C(=C/C=C/c2ccccc2)C1=O)Nc1ccc(C(=O)O)cc1 | – | – | 65 | – | 45 | 15
CC(C)Cc1nn2c(N)c(/C=C3\C=Nc4ccccc43)c(=O)nc2s1 | – | – | 38 | – | 62 | 21
COc1ccc(C)c2sc(NC(=O)C3=COCCO3)nc12 | – | – | – | – | · | ·
COc1cc(C)c2c(c1C=O)Oc1c(c(C)c(O)c3c1C(O)OC3=O)OC2=O (configuration not stated) | – | – | 54 | – | – | 7.0
CC(C)COc1ccc(-c2nn(-c3ccccc3)cc2/C=C2/SC(=S)N(CC(=O)O)C2=O)cc1 | – | – | – | – | · | ·
SMILES | NadD inh | core dimer inh | rCAG binder | ABHD5 PLIN5 PPI | rCAG bind conf | dCAG dye counter | others
C=C1[C@@H](CCO)N(S(=O)C(C)(C)C)C[C@@H]1C (some centres not stated) | · | · | – | · | · | ·
COc1ccc(NC(=O)c2c(NC(=O)CCC(=O)O)sc(-c3ccccc3)c2C)cc1 | – | – | 50 | – | 57 | 12 | DNA CAG DR=–
Cc1ccc(C)c2c1[nH]c1ccc([N+](=O)[O-])cc12 | – | – | 40 | – | – | 14
O=[N+]([O-])c1ccccc1-c1ccc(/C=N/n2cnnc2)o1 | – | – | – | – | · | ·
CC(C)(C)c1ccc(CC(=O)N2CCC2(C)C(=O)NCc2ccc3c(c2)OCO3)cc1 (configuration not stated) | – | · | – | – | · | ·
O=C(COc1ncnc2c(Cl)cc(Cl)cc12)Nc1cc([N+](=O)[O-])ccc1Cl | – | – | 68 | – | – | 9.4
O=C(O)c1oc2ccccc2c1CSc1ccccn1 | – | – | – | – | · | ·
CCOc1ccccc1/C=C/C(=O)c1ccc(Cl)cc1 | – | – | – | – | · | ·
COc1ccccc1NC(=O)C(=O)NNS(=O)(=O)c1ccc2ccccc2c1 | – | – | 38 | – | – | 6.1
Cc1ccc(S(=O)(=O)c2c(N)n(NC(=O)c3ccccc3C)c3nc4ccccc4nc23)cc1 | – | – | 36 | – | 36 | 13
Cc1ccc(S(=O)(=O)Oc2ccc(/C=C(/NC(=O)c3ccccc3)C(=O)O)cc2)cc1 | – | – | 40 | – | 37 | 9.3
COc1ccc(-c2nn(-c3ccccc3)cc2/C=N/Nc2cccc(C(=O)O)c2)cc1 | – | · | 37 | – | 48 | 20
Cc1nc(SCC(=O)c2ccccc2)[nH]c(=O)c1Oc1ccc(Cl)cc1 | – | – | 41 | – | 35 | 8.5
COc1ccc(-n2c(SCC(=O)NNC(=S)Nc3ccc(C)cc3)nnc2-c2ccccc2)cc1 | · | · | – | · | · | ·
COc1ccc(OC)c(NC(=O)CSc2ncnc3sc(C)cc23)c1 | – | · | 72 | – | 64 | 34
O=C(NCc1ccc2c(c1)OCO2)c1ccc(Br)cc1 | – | – | – | – | · | ·
COC(=O)[C@]12C[C@H](CC(=O)NCCc3ccccc3OC)C(=O)N(CCc3ccc(OC)c(OC)c3)C1=C[C@H](C(C)(C)C)O[C@@H]2C | · | · | – | · | · | ·
O=C(/C=C/c1ccco1)NC(=S)Nc1ccc(Cl)cn1 | – | – | 39 | – | – | 6.9
Cc1ccc(S(=O)(=O)Nc2nc(C)c(NC(=O)Nc3ccc(Cl)cc3Cl)s2)cc1 | – | – | 62 | – | 59 | 24
COc1cccc(-c2nn(-c3ccccc3)cc2/C=C(/NC(=O)c2ccccc2)C(=O)O)c1 | – | – | 38 | – | 38 | 9.2
CC1(C(=O)Nc2ccc3c(c2)OCO3)CCN1C(=O)Cc1cccc2ccccc12 (configuration not stated) | – | · | – | – | · | ·
CCn1cc([N+](=O)[O-])c(C(=O)N2N=C(c3ccc4ccccc4c3)CC2c2ccccc2O)n1 (configuration not stated) | – | – | – | – | · | ·
CCOc1ccccc1C=C1SC(=S)N(CC)C1=O | – | · | – | – | · | ·
CCCSc1nnc(N2C(=O)C(O)=C(C(=O)c3ccco3)C2c2ccccc2F)s1 (configuration not stated) | – | – | 48 | – | 41 | 11
COC(=O)[C@]12C[C@H](CC(=O)N3CCN(C(=O)c4ccco4)CC3)C(=O)N(CCc3ccc(OC)c(OC)c3)C1=C[C@H](C1CCCC1)O[C@@H]2C | · | · | – | · | · | ·
